Data from ChEMBL document CHEMBL3390837, “Bridged tetrahydroisoquinolines as selective NADPH oxidase 2 (Nox2) inhibitors” (Medchemcomm, 2013).
Calls of active or inactive are those of the source. The rule behind the calls is not given here.

What was measured:
[1] = target: T1, NADPH oxidase 1 (Homo sapiens, UniProt Q9Y5S8); assay: Inhibition of full length human NOX1 transfected in COS 22 cells assessed as inhibition of constitutive ROS generation by chemiluminescence assay; settings: read-out: IC50
T1 sequence (Q9Y5S8 whole entry): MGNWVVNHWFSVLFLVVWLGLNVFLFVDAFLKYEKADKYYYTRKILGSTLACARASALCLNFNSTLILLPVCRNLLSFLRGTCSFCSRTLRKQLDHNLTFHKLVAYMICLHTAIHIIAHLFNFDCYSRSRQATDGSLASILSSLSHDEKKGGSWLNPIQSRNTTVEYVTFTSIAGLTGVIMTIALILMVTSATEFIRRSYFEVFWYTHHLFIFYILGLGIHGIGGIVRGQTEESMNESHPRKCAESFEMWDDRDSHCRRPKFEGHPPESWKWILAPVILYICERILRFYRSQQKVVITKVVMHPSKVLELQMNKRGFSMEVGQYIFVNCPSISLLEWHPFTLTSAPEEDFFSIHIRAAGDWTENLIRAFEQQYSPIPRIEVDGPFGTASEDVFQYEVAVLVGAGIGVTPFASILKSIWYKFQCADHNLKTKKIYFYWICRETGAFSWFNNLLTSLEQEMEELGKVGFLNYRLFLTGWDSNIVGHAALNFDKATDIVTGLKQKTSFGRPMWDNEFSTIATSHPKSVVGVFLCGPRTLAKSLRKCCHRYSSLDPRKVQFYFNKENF

[2] = Cytotoxicity against african green monkey COS7 cells expressing human p22phox assessed as cell viability at 25 to 50 uM after 15 mins by luminogenic assay; assay type: cell-based; settings: chlorocebus aethiops, cos-7, 0.25 h
Procedure, shortened: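 COS-22 cells plated at 2.5 x 10³ cells/well in OPTIMEM, exposed 15 min to compounds at various concentrations; dead-cell protease release read with luminogenic AAF peptide substrate, signal before and after digitonin used to derive % dead; reported as % live cells (100 − % dead) per well.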

[3] = target: T2, NADPH oxidase 2 (Homo sapiens, UniProt P04839); assay: Inhibition of full length human NOX2 transfected in COS 22 cells assessed as inhibition of Phorbol 12-myristate 13-acetate-stimulated ROS generation by measuring H2O2 production by fluorescence assay in presence of superoxide dismutase; assay type: cell-based; settings: read-out: IC50
T2 sequence (P04839 whole entry): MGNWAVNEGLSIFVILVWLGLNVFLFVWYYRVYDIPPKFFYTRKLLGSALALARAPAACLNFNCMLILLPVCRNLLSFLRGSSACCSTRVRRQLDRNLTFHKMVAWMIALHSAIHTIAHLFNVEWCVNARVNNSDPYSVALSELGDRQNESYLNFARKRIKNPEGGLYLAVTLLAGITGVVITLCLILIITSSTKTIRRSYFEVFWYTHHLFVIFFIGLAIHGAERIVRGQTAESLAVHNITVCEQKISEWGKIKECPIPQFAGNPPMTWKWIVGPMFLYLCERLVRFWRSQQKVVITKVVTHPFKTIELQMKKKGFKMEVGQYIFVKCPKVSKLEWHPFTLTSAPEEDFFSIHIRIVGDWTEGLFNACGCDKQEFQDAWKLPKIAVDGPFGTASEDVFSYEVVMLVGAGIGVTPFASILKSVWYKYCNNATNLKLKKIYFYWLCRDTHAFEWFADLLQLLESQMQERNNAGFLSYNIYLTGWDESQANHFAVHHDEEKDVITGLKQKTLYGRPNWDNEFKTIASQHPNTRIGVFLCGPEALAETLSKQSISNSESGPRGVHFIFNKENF
Procedure, shortened: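 Intact COS-Nox2 cells in Hepes pH 7.4 buffer with 0.1 mM Amplex Red, 0.32 U/ml HRP and 150 U/mL SOD, drug 15 min at 37 °C; started with 5 µM PMA; fluorescence monitored 1 h at 37 °C; rate as RFU/min minus unstimulated cells; % of vehicle control.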

[4] = target: T3, NADPH oxidase 2 (Homo sapiens) (UniProt P04839); assay: Inhibition of full length human NOX2 transfected in COS 22 cells assessed as inhibition of lithium dodecyl sulphate-stimulated ROS generation at 6.3 uM preincubated for 15 mins followed by lithium dodecyl sulphate challenge by cell-free assay in presence of NADPH
T3 sequence (whole entry): T2 sequence (P04839 whole entry)
Procedure, shortened: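 COS-Nox2 lysate (freeze/thaw ×5, needle passage, 1000 × g spin, kept near 0 °C) at 5 × 10⁵ cell equivalents/well in 65 mM sodium phosphate pH 7.0 with 1 mM EGTA, 10 µM FAD, 1 mM MgCl₂, 2 mM NaN₃, 0.2 mM cytochrome c; superoxide from initial 10-min linear rate of SOD-inhibitable cytochrome c reduction at 550 nm (21.1 mM⁻¹ cm⁻¹).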

[5] = target: T4, NADPH oxidase 4 (Homo sapiens, UniProt Q9NPH5); assay: Inhibition of full length human NOX4 transfected in COS 22 cells assessed as inhibition of ROS generation by measuring H2O2 production by fluorescence assay; settings: read-out: IC50
T4 sequence (Q9NPH5 whole entry): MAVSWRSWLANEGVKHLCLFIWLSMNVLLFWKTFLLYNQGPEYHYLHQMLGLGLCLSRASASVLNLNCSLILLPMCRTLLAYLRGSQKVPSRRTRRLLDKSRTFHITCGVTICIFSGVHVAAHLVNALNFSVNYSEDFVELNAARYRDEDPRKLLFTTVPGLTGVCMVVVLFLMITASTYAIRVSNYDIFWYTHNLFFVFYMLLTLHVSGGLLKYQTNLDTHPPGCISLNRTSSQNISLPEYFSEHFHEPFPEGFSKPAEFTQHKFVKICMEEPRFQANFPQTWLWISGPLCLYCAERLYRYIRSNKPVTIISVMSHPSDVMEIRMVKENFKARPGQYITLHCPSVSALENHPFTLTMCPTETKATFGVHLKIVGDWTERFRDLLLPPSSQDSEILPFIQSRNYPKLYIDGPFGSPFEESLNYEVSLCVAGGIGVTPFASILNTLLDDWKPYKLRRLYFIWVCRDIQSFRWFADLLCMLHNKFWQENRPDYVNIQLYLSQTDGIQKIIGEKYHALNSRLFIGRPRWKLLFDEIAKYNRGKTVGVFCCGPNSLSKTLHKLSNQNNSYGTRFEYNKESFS

IC50 [1]: 31 µM
IC50 [3]: 40 µM
inhibition [4]: Active
IC50 [5]: > 100 µM
SMILES: C=C(C)C[C@@H]1N[C@H]2CC(C)(C)[C@@H]1c1c(Br)cccc12 (racemic)
Activity [2]: Non-toxic
